Here are results for 27 molecules from ChEMBL document CHEMBL2046366, “Design, synthesis and biological evaluation of novel imidazopyridines as potential antidiabetic GSK3β inhibitors” (Bioorg Med Chem Lett, 2012).

A short description of data set [1]: Metabolic stability in mouse liver microsome after 45 mins by mass spectroscopy. Particulars: liver microsomes, read-out: Stability. It counts as ADME. An outline of the steps:
(§1)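 Compound incubated with human or mouse liver microsomes at 37 °C for 45 min. Percent compound remaining was measured by mass spectrometry.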

The nature of data set [2]: Metabolic stability in human liver microsome after 45 mins by mass spectroscopy. It counts as ADME. The conditions noted are these: liver microsomes, read-out: Stability. The essentials:
as §1

A short description of data set [3]: AUC in ICR mouse at 27.3 mg/kg, po. The format is ADME, organism-based. The arrangement: dose 27.3 mg/kg, route oral. Particulars: plasma. An outline of the steps:
(§2)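 Single oral dose of 27.3 mg kg^-1, given as HCl salt formulation, to male ICR mice (n = 2). AUC, Cmax and Tmax were derived from plasma concentration–time data.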

Data set [4] in a line: Cmax in ICR mouse at 27.3 mg/kg, po. The arrangement: dose 27.3 mg/kg, route oral. Particulars: in vivo. It counts as ADME, organism-based. The essentials: as §2
Data set [5] is described as follows: Tmax in ICR mouse at 27.3 mg/kg, po. It counts as ADME, organism-based. On the set-up: dose 27.3 mg/kg, route oral. The conditions noted are these: in vivo. The essentials:
as §2

On to `O=C(NCCCc1ccc(Cl)nc1)c1ccnc2[nH]c(-c3ccc(F)cc3)nc12`, for which the remaining at 0.75 h in data set [1] was 4.2%; in data set [2], 25.7%.
With `COc1ccncc1NC(=O)c1ccnc2[nH]c(-c3cccc(Cl)c3)nc12.Cl`, the AUC in data set [3] was 27 ng·h/mL.
With `O=C(NCCc1ccc(F)nc1)c1ccnc2nc(-c3ccc(F)cc3)[nH]c12`, the remaining at 0.75 h turned out to be 2.9% in data set [1] and 9.4% in data set [2].
Turning to `O=C(Nc1cccnc1)c1ccnc2[nH]c(-c3ccc(F)cc3)nc12`, the remaining at 0.75 h in data set [1] turned out to be 70%.
`O=C(NCCc1cccc(O)c1)c1ccnc2[nH]c(-c3ccc(F)cc3)nc12`: the remaining at 0.75 h in data set [1] is 11.1%; in data set [2] it was 12.1%.
The like results for `CS(=O)(=O)Nc1ccc(CCNC(=O)c2ccnc3[nH]c(-c4ccc(F)cc4)nc23)cc1` were, in that order, 0.8% and 13%.
The like results for `CN(C)S(=O)(=O)Nc1ccc(CCNC(=O)c2ccnc3[nH]c(-c4ccc(F)cc4)nc23)cc1` were, in that order, 1% and 7.4%.
On the same counts, the results for `CS(=O)(=O)Nc1ccc(CCNC(=O)c2ccnc3[nH]c(-c4ccc(Cl)cc4)nc23)cc1` are 70.2% and 86.6%.
Consider `CS(=O)(=O)Nc1ccc(CCNC(=O)c2ccnc3[nH]c(-c4ccoc4)nc23)cc1`, for which the remaining at 0.75 h in data set [1] stood at 5.2%; in data set [2] it was 47%.
On the same counts, the results for `CS(=O)(=O)Nc1ccc(CCNC(=O)c2ccnc3[nH]c(-c4cccs4)nc23)cc1` are 2.2% and 36.8%.
The like results for `CN(C)S(=O)(=O)Nc1ccc(CCNC(=O)c2ccnc3[nH]c(-c4ccsc4)nc23)cc1` were, in that order, 1.6% and 13.3%.
For the molecule `O=C(NCCc1cccnc1Cl)c1ccnc2[nH]c(-c3ccoc3)nc12`, the figures for the remaining at 0.75 h in data set [1] and in data set [2] were 1.5% and 26.5%, respectively.
The like results for `Cc1ccncc1NC(=O)c1ccnc2[nH]c(N3CCC(c4ccccc4)C3)nc12` (centres undefined) were, in that order, 28.9% and 36.5%.
The like results for `CCN(CC)c1ccc(-c2nc3c(C(=O)Nc4cnccc4C)ccnc3[nH]2)cc1` were, in that order, 0% and 0%.
The like results for `COc1ccncc1NC(=O)c1ccnc2[nH]c(-c3ccc(F)cc3)nc12` were, in that order, 87% and 71%.
For the molecule `CCOc1ccncc1NC(=O)c1ccnc2[nH]c(-c3ccc(F)cc3)nc12`, the results for the remaining at 0.75 h in data set [1] and in data set [2] were 36% and 38%, respectively.
On the same counts, the results for `Cc1ccc(NC(=O)c2ccnc3[nH]c(-c4ccc(F)cc4)nc23)cn1` are 47.4% and 33.3%.
`COc1ccc(-c2nc3c(C(=O)Nc4cnccc4C)ccnc3[nH]2)cc1`: the figures for the remaining at 0.75 h in data set [1] and in data set [2] were 56.8% and 51.4%, respectively.
The like results for `COc1cccc(-c2nc3c(C(=O)Nc4cnccc4C)ccnc3[nH]2)c1` were, in that order, 6.6% and 4%.
As for `CCOc1ccncc1NC(=O)c1ccnc2[nH]c(-c3cccnc3)nc12`, the remaining at 0.75 h in data set [1] was determined as 6.3%; in data set [2], 6.5%.
On the same counts, the results for `CCOc1ccncc1NC(=O)c1ccnc2[nH]c(-c3cccc(OC)c3)nc12` are 6.4% and 23.8%.
In the case of `COc1ccncc1NC(=O)c1ccnc2[nH]c(-c3cccc(Cl)c3)nc12`, the remaining at 0.75 h was determined as 46.7% in data set [1] and 36.5% in data set [2].
The like results for `COc1ccncc1NC(=O)c1ccnc2nc(-c3ccncc3)[nH]c12` were, in that order, 27% and 96%.
`Cc1ccncc1NC(=O)c1ccnc2[nH]c(N3CCC(c4ccccc4)C3)nc12.Cl` (centres undefined) came in with an area under the curve (AUC) in data set [3] of 39 ng·h/mL.
For `COc1ccncc1NC(=O)c1ccnc2[nH]c(-c3ccc(F)cc3)nc12.Cl`, the exposure (AUC) in data set [3] was found to be 545 ng·h/mL. The concentration in data set [4] peaked (Cmax) at 228 ng/mL. Further, the time of peak concentration (Tmax) in data set [5] turned out to be 1 h.
The like results for `Cc1ccc(NC(=O)c2ccnc3[nH]c(-c4ccc(F)cc4)nc23)cn1.Cl` were, in that order, 2400 ng·h/mL, 843 ng/mL and 3 h.
Molecule `COc1ccc(-c2nc3c(C(=O)Nc4cnccc4C)ccnc3[nH]2)cc1.Cl` displayed an area under the curve (AUC) in data set [3] of 645 ng·h/mL. In data set [4], this molecule displayed a maximum concentration (Cmax) of 496 ng/mL. Moreover, the Tmax in data set [5] came out at 0.5 h.

As usually defined, the AUC is concentration integrated over time. Read a high AUC as more exposure. By Cmax is commonly meant the peak of the concentration-time curve. As usually defined, the Tmax is the time from dosing to the highest level.
